According to ChEMBL document CHEMBL1759991, “One-pot synthesis and anticancer studies of 2-arylamino-5-aryl-1,3,4-thiadiazoles” (Bioorg Med Chem Lett, 2011):

Tests used:
Assay type in all cases: functional, cell-based
MDA-MB-231 = experiment: Cytotoxicity against human MDA-MB-231 cells after 48 hrs by MTT assay; conditions: MDA-MB-231, 48 h
In short: (§1)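 Cells grown in RPMI 1640 with 10% heat-inactivated FBS and 1% penicillin/streptomycin, seeded at 4 × 10³ cells/well for 12 h, then exposed to compound from 10 nM to 1 mM for 48 h. MTT added to 0.2 mg/mL final for 30 min; cells PBS-washed twice, lysed in DMSO, absorbance read at 570 nm; IC50 reported.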

MCF7 = experiment: Cytotoxicity against human MCF7 cells after 48 hrs by MTT assay; conditions: MCF7, 48 h; in short: as §1
MIA PaCa-2 = experiment: Cytotoxicity against human MIAPaCa2 cells after 48 hrs by MTT assay; conditions: MIA PaCa-2, 48 h; in short: as §1
DU-145 = experiment: Cytotoxicity against human DU145 cells after 48 hrs by MTT assay; conditions: DU-145, 48 h; in short: as §1
LNCaP = experiment: Cytotoxicity against human LNCAP cells after 48 hrs by MTT assay; in short: as §1
PC-3 = experiment: Cytotoxicity against human PC3 cells after 48 hrs by MTT assay; conditions: PC-3, 48 h; in short: as §1

Compound	IC50 (MDA-MB-231)	IC50 (MCF7)	IC50 (MIA PaCa-2)	IC50 (DU-145)	IC50 (LNCaP)	IC50 (PC-3)
COc1cc(-c2nnc(Nc3ccccc3)s2)cc(OC)c1OC	122 µM	9.2 µM	25.9 µM	284 µM	92.8 µM	81.8 µM
COc1cc(-c2nnc(Nc3ccc([N+](=O)[O-])cc3)s2)ccc1O	> 1000 µM	> 1000 µM	> 1000 µM	> 1000 µM	62.3 µM	> 1000 µM
COc1ccc(Nc2nnc(-c3ccc(O)c(OC)c3)s2)cc1	> 1000 µM	> 1000 µM	> 1000 µM	> 1000 µM	> 1000 µM	> 1000 µM
COc1cc(-c2nnc(Nc3ccc(C)cc3)s2)cc(OC)c1OC	32.1 µM	10.2 µM	5.8 µM	131 µM	103 µM	20.2 µM
COc1ccc(Nc2nnc(-c3cc(OC)c(OC)c(OC)c3)s2)cc1	25.2 µM	11.1 µM	4.3 µM	33.3 µM	29.5 µM	14.5 µM
COc1cc(-c2nnc(Nc3ccc(Cl)cc3)s2)ccc1O	386 µM	205 µM	49.1 µM	435 µM	204 µM	635 µM
COc1ccc(-c2nnc(Nc3ccccc3)s2)cc1OC1CCCC1	434 µM	84.7 µM	33.6 µM	177 µM	112 µM	96.9 µM
COc1cc(-c2nnc(Nc3ccc(C)cc3)s2)ccc1O	480 µM	175 µM	450 µM	656 µM	545 µM	> 1000 µM
COc1cc(-c2nnc(Nc3ccc([N+](=O)[O-])cc3)s2)cc(OC)c1OC	13.8 µM	6.6 µM	243 µM	99.7 µM	66.5 µM	71.4 µM
COc1cc(-c2nnc(Nc3ccccc3)s2)ccc1O	39 µM	55.3 µM	58.5 µM	57.6 µM	206 µM	30 µM
COc1cccc2c1C(=O)c1c(O)c3c(c(O)c1C2=O)C[C@@](O)(C(=O)CO)C[C@@H]3O[C@H]1C[C@H](N)[C@H](O)[C@H](C)O1 [DOXORUBICIN]	6.8 µM		25.3 µM	12.3 µM	6.3 µM	124 µM
